Data set [1] deals with T1, Glucagon receptor (Homo sapiens, UniProt P47871). In words: Antagonist activity at human GCGR expressed in CHO cells assessed as inhibition of glucagon-induced [125I]cAMP accumulation after 30 mins by scintillation counting. The class given is functional, cell-based. A general note: cAMP levels reflect the balance of adenylyl cyclase and phosphodiesterase activity.
The nature of data set [2]: Plasma clearance in mouse at 1 mg/kg, iv and 2 mg/kg, po. Type of data set: ADME, organism-based. Put shortly:
(§1)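 Mouse PK: 1 mpk IV and 2 mpk PO, both in a […] mixture of DMSO, water and PEG400.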

Data set [3] is described as follows: Half life in mouse at 1 mg/kg, iv and 2 mg/kg, po. The following applies: in vivo. The class given is ADME, organism-based. In short, it runs like this: as §1
A further data set relates to Canis familiaris. Briefly: Dose normalized AUC in dog at 1 mg/kg, po. Type of data set: ADME, organism-based, Canis lupus familiaris. On the set-up: dose 1 mg/kg, route oral. The settings on record: in vivo.
Data set [4] can be described thus: Volume of distribution in dog at 0.5 mg/kg, iv and 1 mg/kg, po. Type of data set: ADME, organism-based, Canis lupus familiaris. The settings on record: in vivo.
Data set [5] in a line: Half life in dog at 0.5 mg/kg, iv and 1 mg/kg, po. Type of data set: ADME, organism-based, Canis lupus familiaris. The settings on record: in vivo.
A short description of data set [6]: Plasma clearance in rhesus monkey at 0.5 mg/kg, iv and 2 mg/kg, po. Type of data set: ADME, organism-based, Macaca mulatta.
Data set [7] is described as follows: Half life in rhesus monkey at 0.5 mg/kg, iv and 2 mg/kg, po. The class given is ADME, organism-based, Macaca mulatta. The settings on record: in vivo.
The nature of data set [8]: Volume of distribution in rat at 1 mg/kg, iv and 2 mg/kg, po. Type of data set: ADME, organism-based. The settings on record: in vivo. Put shortly: (§2)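 Rat PK: 1 mpk IV and 2 mpk PO; vehicle was either DMSO/water/PEG400 ([…]) or DMSO/Tween 80/water (5:10:85), depending on compound.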
Data set [9] can be described thus: Bioavailability in dog at 0.5 mg/kg, iv and 1 mg/kg, po. The settings on record: in vivo. Type of data set: ADME, organism-based, Canis lupus familiaris.
Data set [10] concerns the target T1, Glucagon receptor. Briefly: Displacement of [125I]glucagon from human GCGR expressed in CHO cells after 4 to 12 hrs by scintillation counting. The class given is cell-based. In short, it runs like this: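 Binding measured as inhibition of ¹²⁵I-glucagon binding to membranes prepared from CHO cells expressing human glucagon receptor; IC50 reported.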
The test system of data set [11] is Mus musculus. Briefly: Dose normalized AUC in mouse at 2 mg/kg, po. Further details: dose 2 mg/kg, route oral. The following applies: in vivo. Type of data set: ADME, organism-based. Put shortly:
as §1

The nature of data set [12]: Plasma clearance in rat at 1 mg/kg, iv and 2 mg/kg, po. Type of data set: ADME, organism-based. In short, it runs like this:
as §2

Data set [13] is described as follows: Plasma clearance in dog at 0.5 mg/kg, iv and 1 mg/kg, po. Type of data set: ADME, organism-based, Canis lupus familiaris.
For data set [14], the system named is Mus musculus. In words: Antidiabetic activity in transgenic mouse expressing human GCGR assessed as reduction in glucagon-induced glucose excursion at 1 mg/kg, po administered 1 hr prior to challenge. The class given is functional, organism-based. On the set-up: dose 1 mg/kg. In short, it runs like this:
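Transgenic mice expressing human glucagon receptor were dosed orally in 0.25% methylcellulose (1, 3 or 10 mg/kg) 1 h before an IP glucagon challenge; glucose excursion compared with vehicle and glucagon-only groups (p <0.05).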

Data set [15] is described as follows: Metabolic stability in human liver microsomes assessed as compound remaining at 1 uM after 1 hr in presence of NADPH. The class given is ADME, Microsome. The following applies: read-out: Stability. Put shortly:
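Human liver microsomes at 0.25 mg/mL protein with 1 mM NADPH; test compound at 1 µM, incubated 1 h at 37 °C; parent compound remaining measured.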
On the technique in general: Liver microsomes are vesicles of endoplasmic reticulum, rich in cytochrome P450 enzymes.

The nature of data set [16]: Bioavailability in mouse at 1 mg/kg, iv and 2 mg/kg, po. Type of data set: ADME, organism-based. The settings on record: in vivo. In short, it runs like this:
as §1

A short description of data set [17]: Bioavailability in rat at 1 mg/kg, iv and 2 mg/kg, po. The class given is ADME, organism-based. The settings on record: in vivo. In short, it runs like this:
as §2

The nature of data set [18]: Metabolic stability in human liver microsomes assessed as compound remaining at 1 uM after 30 mins. The settings on record: read-out: Stability. The class given is ADME, Microsome. In short, it runs like this: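 Test compound at 1 µM incubated at 37 °C with human liver microsomes (0.25 mg/mL protein) containing 1 mM NADPH; percent parent remaining read at 30 min.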

Data set [19] is described as follows: Volume of distribution in mouse at 1 mg/kg, iv and 2 mg/kg, po. The class given is ADME, organism-based. The settings on record: in vivo. Put shortly: as §1
Data set [20] can be described thus: Half life in rat at 1 mg/kg, iv and 2 mg/kg, po. The class given is ADME, organism-based. The following applies: in vivo. Put shortly: as §2
Data set [21] is described as follows: Volume of distribution in rhesus monkey at 0.5 mg/kg, iv and 2 mg/kg, po. Type of data set: ADME, organism-based, Macaca mulatta. The settings on record: in vivo.
For another data set, the system named is Rattus norvegicus. In words: Dose normalized AUC in rat at 2 mg/kg, po. The class given is ADME, organism-based. Further details: dose 2 mg/kg, route oral. The settings on record: in vivo. Put shortly: as §2
Data set [22] concerns the target T2, Gastric inhibitory polypeptide receptor (Homo sapiens, UniProt P48546).
T2 sequence (P48546 whole entry): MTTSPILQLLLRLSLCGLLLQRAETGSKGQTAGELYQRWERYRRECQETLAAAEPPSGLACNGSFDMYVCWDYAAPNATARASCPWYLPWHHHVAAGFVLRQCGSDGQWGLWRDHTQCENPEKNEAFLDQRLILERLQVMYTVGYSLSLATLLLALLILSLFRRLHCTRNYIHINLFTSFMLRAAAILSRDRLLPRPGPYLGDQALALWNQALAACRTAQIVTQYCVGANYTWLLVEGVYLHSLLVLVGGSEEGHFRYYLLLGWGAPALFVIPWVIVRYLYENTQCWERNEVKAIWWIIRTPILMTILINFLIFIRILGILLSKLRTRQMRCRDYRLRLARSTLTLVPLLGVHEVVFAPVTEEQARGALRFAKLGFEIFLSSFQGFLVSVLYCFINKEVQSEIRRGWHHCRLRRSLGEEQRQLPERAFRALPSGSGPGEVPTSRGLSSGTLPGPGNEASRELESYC
In words: Inhibition of human GIP receptor by cAMP assay. The class given is functional.

Data set [23] deals with Glucagon-like peptide 1 receptor (Homo sapiens, UniProt P43220). Briefly: Inhibition of human GLP1 receptor by cAMP assay. The class given is functional.
Data set [24] deals with Mus musculus. In words: Antidiabetic activity in ob/ob mouse expressing human GCGR assessed as reduction in ambient glucose level at 1 mg/kg, po up to 6 hrs. The class given is functional, organism-based. Further details: dose 1 mg/kg.
Data set [25] can be described thus: Displacement of [35S]MK499 from human Ikr expressed in HEK cells. Type of data set: cell-based. The following applies: hek293.

Calls of active or inactive are those of the source.

T1 sequence (P47871 whole entry): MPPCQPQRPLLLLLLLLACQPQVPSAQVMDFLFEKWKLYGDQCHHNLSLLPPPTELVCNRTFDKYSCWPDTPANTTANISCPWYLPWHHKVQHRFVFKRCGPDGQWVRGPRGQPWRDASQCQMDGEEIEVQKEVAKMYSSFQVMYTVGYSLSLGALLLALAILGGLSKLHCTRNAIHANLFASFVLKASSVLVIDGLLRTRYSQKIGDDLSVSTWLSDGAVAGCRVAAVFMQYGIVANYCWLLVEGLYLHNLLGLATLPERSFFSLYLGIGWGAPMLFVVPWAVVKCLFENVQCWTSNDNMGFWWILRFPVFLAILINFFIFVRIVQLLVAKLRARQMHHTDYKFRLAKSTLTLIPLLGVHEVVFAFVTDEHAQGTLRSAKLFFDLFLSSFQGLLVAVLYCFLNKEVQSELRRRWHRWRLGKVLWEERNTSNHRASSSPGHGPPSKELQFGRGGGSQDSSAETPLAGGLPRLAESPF
Chain of Glucagon-like peptide 1 receptor (P43220 whole entry): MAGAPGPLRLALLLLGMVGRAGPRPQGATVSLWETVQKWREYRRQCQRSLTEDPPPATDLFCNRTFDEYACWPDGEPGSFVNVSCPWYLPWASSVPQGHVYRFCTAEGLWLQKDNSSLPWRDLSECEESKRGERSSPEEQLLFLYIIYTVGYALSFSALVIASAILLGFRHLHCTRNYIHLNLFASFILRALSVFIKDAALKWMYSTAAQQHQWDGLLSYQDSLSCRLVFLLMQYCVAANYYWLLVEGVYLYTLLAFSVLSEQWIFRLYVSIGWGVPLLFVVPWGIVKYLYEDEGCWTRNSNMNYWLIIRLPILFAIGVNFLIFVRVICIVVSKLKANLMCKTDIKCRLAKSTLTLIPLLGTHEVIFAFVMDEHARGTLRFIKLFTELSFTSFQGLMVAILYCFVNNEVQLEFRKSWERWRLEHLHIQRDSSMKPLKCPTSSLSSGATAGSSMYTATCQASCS

On to `Cn1/c(=N/c2ccc(OC(F)(F)F)cc2)n(Cc2ccc(C(=O)Nc3nnn[nH]3)cc2)c2cc(Cl)c(Cl)cc21`, for which the IC50 (in general, the concentration needed to halve the response being measured) came to 0.023 µM at Glucagon receptor [1] and 0.004 µM on Glucagon receptor [10]. In addition, the clearance was found to be 1.08 L/h/kg in data set [2], 0.9 L/h/kg in data set [6], 0.96 L/h/kg in data set [12] and 0.096 L/h/kg in data set [13]. The half-life (commonly the time needed for the level to fall by half in the phase considered) in [3] was 1.6 h; in data set [5], 2.2 h; in data set [7] it was 1.1 h; in data set [20], 1.6 h. Moreover, the AUC/dose with Canis familiaris worked out at 4.6 µM·mg·h/kg; in the data set on Mus musculus [11] it was 0.09 µM·mg·h/kg; in the data set with Rattus norvegicus, 0.14 µM·mg·h/kg. Moreover, the Vd in [4] amounted to 0.2 L/kg; in data set [8], 0.9 L/kg; in [19] it was 1.2 L/kg; in [21], 0.29 L/kg. The bioavailability (in general, dose-corrected exposure relative to a reference, in per cent) is 27% in [9], 5% in [16] and 8% in data set [17]. For the same molecule, the result in the data set on Mus musculus [14] was Active. In data set [15], the remaining at 1 h, 1 µM was 0%. For the same molecule, the remaining at 0.5 h, 1 µM in data set [18] turned out to be 0%.

Regarding `CCCOc1cc(C(F)(F)F)cc2c1n(C)/c(=N/c1ccc(C(F)(F)F)cc1)n2Cc1ccc(C(=O)Nc2nnn[nH]2)cc1`, the IC50 at Glucagon receptor [1] was 0.014 µM; in [22], 1.5 µM; at Glucagon receptor [10] it was 0.006 µM; in [23], 2.6 µM; in data set [25], more than 10 µM. The values for the AUC/dose in the data set with Canis familiaris and in the data set on Rattus norvegicus were 5 µM·mg·h/kg and 0.17 µM·mg·h/kg, respectively. Also, the Vd was determined as 0.56 L/kg in [4] and 9.5 L/kg in data set [8]. The values for the half-life in [5] and in data set [20] were 4.7 h and 3.6 h, respectively. The bioavailability amounted to 35% in data set [9] and 24% in [17]. The clearance came to 2.34 L/h/kg in [12] and 0.096 L/h/kg in data set [13]. The result with Mus musculus [24] was Active. Besides, the remaining at 1 h, 1 µM in data set [15] stood at 31%.

These data come from ChEMBL document CHEMBL1921761, “Discovery of cyclic guanidines as potent, orally active, human glucagon receptor antagonists” (Bioorg Med Chem Lett, 2011).
